This is an account of results in ChEMBL document CHEMBL3351764, “Design, synthesis and biological activity of flavonoid derivatives as selective agonists for neuromedin U 2 receptor” (Bioorg Med Chem, 2014).

Chain of Neuromedin-U receptor 2 (Q9GZQ4 whole entry): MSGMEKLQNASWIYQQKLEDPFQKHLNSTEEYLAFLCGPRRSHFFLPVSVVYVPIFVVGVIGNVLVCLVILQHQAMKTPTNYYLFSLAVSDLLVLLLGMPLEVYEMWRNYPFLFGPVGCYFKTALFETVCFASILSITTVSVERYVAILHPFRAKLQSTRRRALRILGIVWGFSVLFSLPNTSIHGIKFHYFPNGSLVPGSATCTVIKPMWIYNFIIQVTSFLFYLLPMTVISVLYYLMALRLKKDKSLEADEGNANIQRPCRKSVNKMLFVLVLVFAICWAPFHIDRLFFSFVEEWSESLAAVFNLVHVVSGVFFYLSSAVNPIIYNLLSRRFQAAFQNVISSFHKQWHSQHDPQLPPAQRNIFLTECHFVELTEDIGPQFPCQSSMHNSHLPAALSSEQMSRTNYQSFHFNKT

This assay deals with Neuromedin-U receptor 2 (Homo sapiens, UniProt Q9GZQ4). The experiment in a line: Agonist activity at human NMU2R transfected in HEK293 cells after 7 hrs by luciferase reporter gene assay. It is filed as cell-based. The settings on record: read-out: EC50. The method, boiled down:
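HEK-293 cells were stably co-transfected with a reporter gene construct and human NMU2R cDNA in pcDNA3.1(+), maintained under G418 selection at 37 °C in 5% CO2, then seeded and incubated overnight. Compounds were added at various concentrations for 7 h at 37 °C, followed by Bright-Glo luciferase read-out. Forskolin and NMU served as positive controls. EC50 was fitted by four-parameter logistic regression; means ± SEM of three independent experiments.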
On the technique in general: A reporter such as luciferase makes a cellular process visible.
A word on the EC50: it is the concentration at which the effect is half-maximal. As to `C[C@@H]1O[C@@H](OC[C@H]2O[C@@H](Oc3c(-c4ccc(O)c(O)c4)oc4cc(O)cc(O)c4c3=O)[C@H](O)[C@@H](O)[C@@H]2O)[C@H](O)[C@H](O)[C@H]1O` [RUTIN], the EC50 stood at 1200 µM.
As for `CNCC(O)c1ccc(O)cc1` (stereo not drawn) [OXEDRINE], the 50% effective concentration (EC50) was determined as 6.6 µM.
As to H-FRVDEEFQSPFASQSRGYFLFRPRN-NH2, the 50% effective concentration (EC50) stood at 6.1 µM.
